Experimental data from ChEMBL document CHEMBL4017530, “Mind the Metal: A Fragment Library-Derived Zinc Impurity Binds the E2 Ubiquitin-Conjugating Enzyme Ube2T and Induces Structural Rearrangements” (J Med Chem, 2017).
Residue numbers refer to the chain shown, from its start. Activity calls are given as the source filed them. No cut-off for these calls is given here.

Columns and labels:
[1] = tested on: T1, Ubiquitin-conjugating enzyme E2 T (Homo sapiens), Q9NPD8 [C86K,K91R,K95R]; assay: Binding affinity to N-terminally 6xHis-Smt3 tagged human Ube2T C86K/K91R/K95R mutant expressed in Escherichia coli by DSF method
T1 sequence (whole entry): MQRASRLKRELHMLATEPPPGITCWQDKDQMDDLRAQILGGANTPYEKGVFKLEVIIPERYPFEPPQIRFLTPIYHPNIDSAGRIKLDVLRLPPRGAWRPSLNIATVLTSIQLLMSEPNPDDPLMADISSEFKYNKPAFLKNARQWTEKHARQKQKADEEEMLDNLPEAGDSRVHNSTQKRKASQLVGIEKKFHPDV
Procedure, shortened: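 Compound ranged from 5 μM to 5 mM. Samples heated from 25 to 95 °C at 1 °C/min with fluorescence read at each step. Melting temperature shift was the read-out.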

[2] = tested on: T1, Ubiquitin-conjugating enzyme E2 T (Homo sapiens), Q9NPD8 [C86K,K91R,K95R]; assay: (§1) Binding affinity to N-terminally 6xHis-Smt3 tagged FANCL RING fused human Ube2T C86K/K91R/K95R mutant expressed in Escherichia coli by ITC method
Procedure, shortened: (§2)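 Titrations at 25 °C with stirring at 750 rpm in 100 mM Tris pH 8.0, 100 mM NaCl, 0.5 mM TCEP. Protein at approximately 50 μM. Titrant-into-buffer control used to correct for heat of dilution. Each titration repeated at least twice.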

[3] = target: T2, Ubiquitin-conjugating enzyme E2 T (Homo sapiens, UniProt Q9NPD8, C86K/K91R/K95R); assay: Binding affinity to N-terminally 6xHis-Smt3 tagged human Ube2T C86K/K91R/K95R mutant expressed in Escherichia coli by ITC method; procedure, shortened: as §2
[4] = target: T2, Ubiquitin-conjugating enzyme E2 T; assay: as §1; procedure, shortened: as §2
[5] = tested on: T1, Ubiquitin-conjugating enzyme E2 T (Homo sapiens), Q9NPD8 [C86K,K91R,K95R]; assay: Binding affinity to N-terminally 6xHis-Smt3 tagged Ub fused human Ube2T C86K/K91R/K95R mutant expressed in Escherichia coli at 1.5 mM by ITC method; procedure, shortened: as §2
[6] = tested on: T1, Ubiquitin-conjugating enzyme E2 T (Homo sapiens), Q9NPD8 [C86K,K91R,K95R]; assay: Binding affinity to N-terminally 6xHis-Smt3 tagged human Ube2T C86K/K91R/K95R mutant expressed in Escherichia coli in presence of EDTA by ITC method
Procedure, shortened: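 ITC at 25 °C with stirring at 750 rpm, protein approx. 50 μM. Buffer was 100 mM Tris pH 8.0, 100 mM NaCl, 0.5 mM TCEP, plus 2 mM EDTA. Heat of dilution corrected by titrant-into-buffer control. Repeated at least twice.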

[7] = tested on: T1, Ubiquitin-conjugating enzyme E2 T (Homo sapiens), Q9NPD8 [C86K,K91R,K95R]; assay: Binding affinity to biotin labeled Ube2T C86K/K91R/K95R mutant (unknown origin) assessed as association and dissociation response at 2 uM by biolayer interferometry analysis
Procedure, shortened: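 Bio-layer interferometry with compound at a lowest tested concentration of 2 μM. Association and dissociation responses were recorded.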

[8] = target: T3, Ubiquitin-conjugating enzyme E2 T (Homo sapiens) (UniProt Q9NPD8); assay: Binding affinity to human 15N-labelled C-terminal flexible tail lacking Ube2T (1 to 154 residues) (unknown origin) at 500 uM by NMR spectrocopy
T3 sequence (whole entry): T1 sequence (whole entry) with K86C, R91K, R95K
Procedure, shortened: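 [1H-15N]-HSQC spectra recorded on 50 μM 15N-Ube2T ΔC (residues 1-154) with compound added at 100, 300 and 500 μM. Read-out was weakening or loss of resonance peaks compared with the apo spectrum.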

[9] = target: T3, Ubiquitin-conjugating enzyme E2 T (Homo sapiens); assay: Reversible binding affinity to human 15N-labelled C-terminal flexible tail lacking Ube2T (1 to 154 residues) at 100 to 500 uM measured after overnight dialysis by NMR spectrocopy
Procedure, shortened: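 HSQC on 50 μM 15N-Ube2T ΔC with compound at 100, 300 and 500 μM. Compound was then removed by overnight dialysis in 50 mM potassium phosphate pH 6.8, 85 mM NaCl, 1 mM DTT. HSQC recorded again and compared with the apo peak positions.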

[10] = target: Ubiquitin-like modifier-activating enzyme 1 (Homo sapiens) (UniProt P22314); assay: Inhibition of recombinant human E1 charging with ubiquitin at 20 to 100 uM after 10 mins in presence of ATP by coomassie staining based SDS PAGE analysis
Ubiquitin-like modifier-activating enzyme 1 (Homo sapiens), sequence (P22314 whole entry, looked up): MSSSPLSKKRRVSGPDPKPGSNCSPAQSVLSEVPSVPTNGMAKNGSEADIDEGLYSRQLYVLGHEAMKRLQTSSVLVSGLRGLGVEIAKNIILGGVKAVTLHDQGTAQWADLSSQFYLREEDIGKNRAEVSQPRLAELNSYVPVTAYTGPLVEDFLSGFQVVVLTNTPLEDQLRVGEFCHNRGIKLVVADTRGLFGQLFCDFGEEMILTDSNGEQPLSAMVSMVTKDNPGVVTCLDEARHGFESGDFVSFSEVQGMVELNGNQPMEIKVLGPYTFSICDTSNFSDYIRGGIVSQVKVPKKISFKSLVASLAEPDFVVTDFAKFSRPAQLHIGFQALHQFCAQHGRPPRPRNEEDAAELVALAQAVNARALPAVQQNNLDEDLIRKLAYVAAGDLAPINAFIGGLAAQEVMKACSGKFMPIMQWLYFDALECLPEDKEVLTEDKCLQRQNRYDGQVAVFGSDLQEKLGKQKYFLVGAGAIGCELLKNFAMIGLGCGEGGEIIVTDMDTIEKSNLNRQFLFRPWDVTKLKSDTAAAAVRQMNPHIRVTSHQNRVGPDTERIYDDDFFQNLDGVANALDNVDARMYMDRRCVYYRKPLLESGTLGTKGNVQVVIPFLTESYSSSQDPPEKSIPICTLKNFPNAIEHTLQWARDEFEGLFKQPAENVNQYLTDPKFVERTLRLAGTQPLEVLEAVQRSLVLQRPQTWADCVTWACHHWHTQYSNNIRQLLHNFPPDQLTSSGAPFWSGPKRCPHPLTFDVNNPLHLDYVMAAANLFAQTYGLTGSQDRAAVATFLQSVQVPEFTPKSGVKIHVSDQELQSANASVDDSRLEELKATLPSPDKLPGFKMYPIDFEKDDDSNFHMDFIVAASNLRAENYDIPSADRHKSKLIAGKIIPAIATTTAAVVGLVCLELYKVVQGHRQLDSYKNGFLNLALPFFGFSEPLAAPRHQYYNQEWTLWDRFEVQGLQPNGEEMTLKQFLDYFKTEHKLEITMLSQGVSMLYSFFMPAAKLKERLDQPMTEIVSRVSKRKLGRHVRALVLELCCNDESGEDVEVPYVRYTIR

SMILES | Activity [1] | Activity [2] | also measured
CC1CCCN1c1ccc(C(=N)N)cn1 (stereo not drawn) | inactive | inactive | –
Cc1cc(C)n(-c2ccc(C(=N)N)cn2)n1 | Dose-dependent effect | – | Kd [3]: 17.7 µM; Kd [4]: 21.3 µM; Activity [5]: inactive; Activity [6]: inactive; Activity [7]: Active; Activity [8]: Active; Activity [9]: Active; inhibition [10]: inactive
CC1CCN(c2ccc(C(=N)N)cn2)C1 (stereo not drawn) | inactive | inactive | –
N=C(N)c1ccc(-n2cccn2)nc1 | Dose-dependent effect | – | –
[Cl-].[Cl-].[Zn+2] [ZINC CHLORIDE] | – | – | Kd [3]: 15.7 µM

Further lines, with some results ahead:

Activity [1] | Activity [2] | SMILES | also measured
Dose-dependent effect | – | N=C(N)c1ccc(N2CCCC2)nc1 | –
inactive | inactive | N=C(N)c1ccc(N2CCCCC2)nc1 | –
